As usually defined, the ED50 is the dose that gives a 50% effect, or the effect in half of the subjects. Higher therefore signals a need for a large dose. For orientation: IC50 means the concentration at which inhibition is half-maximal.

Assay [1] concerns Cavia porcellus. Description: Compound was tested for the inhibition of guinea pig active lung anaphylaxis (ALA) at 1 mg/kg iv. Type of assay: functional. An outline of the steps: (§1)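 Guinea pigs were sensitized with egg albumin 1 mg sc plus Bordetella pertussis vaccine adjuvant. Two weeks later: pentobarbital 65 mg/kg ip, then trachea, jugular vein and carotid cannulated. Drug given iv before an iv egg albumin challenge (0.5 mg/kg). Airway resistance (bronchoconstriction) and arterial pressure monitored. %inhibition given as mean ± SE; ED50 iv with 95% confidence limits.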

The subject of assay [2] is Cavia porcellus. Description: Compound was tested for the inhibition of guinea pig active lung anaphylaxis (ALA) administered intravenously. Type of assay: functional. As to conditions: iv. An outline of the steps:
as §1

The test system of assay [3] is Rattus norvegicus. The assay can be described thus: Compound was tested for the inhibition of rat passive cutaneous anaphylaxis (PCA) administered intraperitoneally. Format: functional. The following applies: ip. The procedure, abridged:
(§2)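 Male Sprague-Dawley rats were given 0.05 mL of high-titer IgE rat anti-ovalbumin antiserum intradermally. 24 h later: iv ovalbumin plus Evans Blue in saline, with simultaneous intradermal serotonin and histamine. Drug given ip 1 h before antigen. At 30 min, skin was reflected and wheal size and colour scored against a chart. %inhibition = (1 − mean treated/mean control score)×100. Dunnett's test, p ≤ 0.05.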

The subject of assay [4] is Rattus norvegicus. Description: Compound was tested […] for the inhibition of serotonin release in rat peritoneal cell. Format: functional.
Assay [5] relates to Rattus norvegicus. The assay can be described thus: Compound was tested for percent inhibition, at 0.12 mg/kg administered intraperitoneally against histamine. Type of assay: functional. As to conditions: ip, read-out: Inhibition, route intraperitoneal. The procedure, abridged: as §2
Assay [6] has as its system Rattus norvegicus. The assay can be described thus: Compound was tested for percent inhibition, at 0.12 mg/kg administered intraperitoneally against rat passive cutaneous anaphylaxis by Dunnett's test. Format: functional. The following applies: ip, read-out: Inhibition, route intraperitoneal. The procedure, abridged:
as §2

In assay [7] the test system is Rattus norvegicus. Description: Compound was tested for percent inhibition, at 0.12 mg/kg administered intraperitoneally against serotonin by Dunnett's test. Format: functional. The following applies: ip, read-out: Inhibition, route intraperitoneal. An outline of the steps:
as §2

Assay [8] relates to Rattus norvegicus. The assay can be described thus: Compound was tested for percent inhibition, at 0.37 mg/kg administered intraperitoneally against histamine by Dunnett's test. The following applies: ip, route intraperitoneal. Format: functional. An outline of the steps: as §2
In assay [9] the test system is Rattus norvegicus. Description: Compound was tested for percent inhibition, at 0.37 mg/kg administered intraperitoneally against serotonin by Dunnett's test. Type of assay: functional. The following applies: ip, route intraperitoneal. An outline of the steps:
as §2

In assay [10] the test system is Rattus norvegicus. Description: Compound was tested for the inhibition of rat passive cutaneous anaphylaxis (PCA) at 0.37 mg/kg dose ip (1h pretreatment). Format: functional. As to conditions: route intraperitoneal. The procedure, abridged: as §2
For assay [11], the system named is Rattus norvegicus. The assay can be described thus: Compound was tested for percent inhibition, at 0.37 mg/kg administered intraperitoneally against histamine. Type of assay: functional. As to conditions: ip, route intraperitoneal. An outline of the steps: as §2
The test system of assay [12] is Rattus norvegicus. The assay can be described thus: Compound was tested for percent inhibition, at 3.3 mg/kg administered intraperitoneally against histamine by Dunnett's test. Type of assay: functional. As to conditions: ip, route intraperitoneal. The procedure, abridged: as §2
In assay [13] the test system is Rattus norvegicus. Description: Compound was tested for percent inhibition, at 3.3 mg/kg administered intraperitoneally against rat passive cutaneous anaphylaxis by Dunnett's test. The following applies: ip, route intraperitoneal. Type of assay: functional. The procedure, abridged:
as §2

Assay [14] relates to Rattus norvegicus. Description: Compound was tested for percent inhibition, at 3.3 mg/kg administered intraperitoneally against serotonin by Dunnett's test. Type of assay: functional. As to conditions: ip, route intraperitoneal. An outline of the steps:
as §2

Assay [15] has as its system Rattus norvegicus. The assay can be described thus: Compound was tested for the inhibition of rat passive cutaneous anaphylaxis (PCA) at 10 mg/kg dose ip (1h pretreatment). Type of assay: functional. As to conditions: route intraperitoneal.
The test system of assay [16] is Cavia porcellus. The assay can be described thus: Compound was tested for the inhibition of guinea pig active lung anaphylaxis (ALA) at 100 mg/kg iv. Type of assay: functional. An outline of the steps: as §1
In assay [17] the test system is Rattus norvegicus. The assay can be described thus: Compound was tested for the inhibition of rat passive cutaneous anaphylaxis (PCA) at 10 mg/kg dose iv (5 min pretreatment). Type of assay: functional. The procedure, abridged: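 Rat skin IgE/ovalbumin PCA with simultaneous intradermal histamine and serotonin wheals. Drug given iv 5 min before the iv ovalbumin/Evans Blue challenge. Read 30 min later by wheal size and colour score. %inhibition = (1 − mean treated/mean control score)×100. Dunnett's test, p ≤ 0.05.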

Assay [18] concerns Rattus norvegicus. Description: Compound was tested for percent inhibition, at 1 mg/kg administered intravenously against histamine. As to conditions: iv, read-out: Inhibition.
The subject of assay [19] is Rattus norvegicus. The assay can be described thus: Compound was tested for percent inhibition, at 10 mg/kg administered intravenously against histamine by Dunnett's test. The following applies: iv.
Assay [20] relates to Rattus norvegicus. The assay can be described thus: Compound was tested for percent inhibition, at 10 mg/kg administered intravenously against serotonin by Dunnett's test. The following applies: iv.
For assay [21], the system named is Rattus norvegicus. The assay can be described thus: Compound was tested for percent inhibition, at 1 mg/kg administered intravenously against rat passive cutaneous anaphylaxis by Dunnett''s test. The following applies: iv, read-out: Inhibition.
Assay [22] has as its system Cavia porcellus. The assay can be described thus: Compound was tested for the inhibition of guinea pig active lung anaphylaxis (ALA) at 0.01 mg/kg iv. Format: functional. An outline of the steps:
as §1

The subject of assay [23] is Cavia porcellus. Description: Inhibition of guinea pig ALA at a dose of 1 mg/kg after 1 hr postdosing intraperitoneally 1 h. Type of assay: functional. The following applies: ip, route intraperitoneal. The procedure, abridged: (§3)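 Guinea pigs were sensitized with egg albumin 1 mg sc plus pertussis vaccine adjuvant. Two weeks later they were anesthetized (pentobarbital 65 mg/kg ip) and cannulated. Drug was given ip or orally at 1 mg/kg. Challenge with egg albumin 0.5 mg/kg iv at 1, 7, 8 or 24 h post-dose, with bronchoconstriction measured. %inhibition given as mean ± SD.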

For assay [24], the system named is Cavia porcellus. The assay can be described thus: Inhibition of guinea pig ALA at a dose of 1 mg/kg after 1 hr postdosing orally 1 h. Type of assay: functional. As to conditions: route oral. The procedure, abridged: as §3
The subject of assay [25] is Cavia porcellus. Description: Inhibition of guinea pig ALA at a dose of 1 mg/kg after 24 hr postdosing intraperitoneally. Format: functional. As to conditions: ip, route intraperitoneal. The procedure, abridged: as §3
Assay [26] has as its system Cavia porcellus. Description: Inhibition of guinea pig ALA at a dose of 1 mg/kg after 24 hr postdosing orally. Format: functional. As to conditions: route oral. An outline of the steps: as §3
The subject of assay [27] is Cavia porcellus. Description: Inhibition of guinea pig ALA at a dose of 1 mg/kg after 7 hr postdosing intraperitoneally. The following applies: ip, route intraperitoneal. Format: functional. The procedure, abridged:
as §3

For assay [28], the system named is Cavia porcellus. Description: Inhibition of guinea pig ALA at a dose of 1 mg/kg after 8 hr postdosing orally. Type of assay: functional. As to conditions: route oral. The procedure, abridged:
as §3

In the assay with Cavia porcellus [1], `OCCCN1CCN(C2=Nc3ccccc3Cn3c2cc2ccccc23)CC1` had an inhibition in vivo at 1 mg/kg of 64%. The ED50 was 0.69 mg/kg with Cavia porcellus [2] and 0.08 mg/kg in the assay on Rattus norvegicus [3]. The same molecule displayed an IC50 in the assay on Rattus norvegicus [4] of 15.2 µM. For the same molecule, the figures for the inhibition in vivo at 0.12 mg/kg in the assay on Rattus norvegicus [5], in the assay with Rattus norvegicus [6] and with Rattus norvegicus [7] were 6.8%, 58.8% and 24.9%, respectively. For the same molecule, the inhibition in vivo at 0.37 mg/kg in the assay on Rattus norvegicus [8] came out at 53%; in the assay with Rattus norvegicus [9], 53.2%; with Rattus norvegicus [10], 92.9%.

In turn, `c1ccc2c(c1)Cn1c(cc3ccccc31)C(N1CCNCC1)=N2` returned an inhibition in vivo at 1 mg/kg in the assay on Cavia porcellus [1] of 82%. Also, the 50% effect level in the assay with Rattus norvegicus [3] (ED50) was put at a dose of 0.43 mg/kg. Inhibition with Rattus norvegicus [4] was half-maximal at 7.38 µM (IC50). Moreover, the inhibition in vivo at 0.37 mg/kg with Rattus norvegicus [11] turned out to be 14.2%; in the assay on Rattus norvegicus [9] it was 44.5%; in the assay with Rattus norvegicus [10], 52%. Besides, the figures for the inhibition in vivo at 3.3 mg/kg with Rattus norvegicus [12], in the assay on Rattus norvegicus [13] and in the assay on Rattus norvegicus [14] were 55.7%, 92.7% and 65.8%, respectively.

Take `c1ccc2c(c1)Cn1c(cc3ccccc31)C(N1CCCCC1)=N2`: the inhibition in vivo at 10 mg/kg with Rattus norvegicus [15] amounted to 27.4%.

Consider `O=C([O-])c1cc(=O)c2c(OCC(O)COc3cccc4oc(C(=O)[O-])cc(=O)c34)cccc2o1.[Na+].[Na+]` [CROMOLYN SODIUM], for which, in the assay on Cavia porcellus [16], the inhibition in vivo at 100 mg/kg is 25%. Moreover, it took a dose of 2.55 mg/kg to reach the 50% effect level with Rattus norvegicus [3] (ED50). The molecule also showed an IC50 in the assay on Rattus norvegicus [4] of 256 µM. Further, the inhibition in vivo at 10 mg/kg in the assay on Rattus norvegicus [17] worked out at 97%; with Rattus norvegicus [19], 8.5%; in the assay on Rattus norvegicus [20], 21.4%. Also, the values for the inhibition in vivo at 1 mg/kg in the assay on Rattus norvegicus [18] and with Rattus norvegicus [21] were 0% and 37%, respectively.

In the assay with Cavia porcellus [22], `CN1CCN(C2=Nc3ccccc3Cn3c2cc2ccccc23)CC1` showed an inhibition in vivo at 0.01 mg/kg of 41%. The values for the ED50 in the assay on Cavia porcellus [2] and in the assay with Rattus norvegicus [3] were 0.01 mg/kg and 0.19 mg/kg, respectively. In addition, the inhibition in vivo at 1 mg/kg with Cavia porcellus [23] is 74%; in the assay on Cavia porcellus [24], 51%; in the assay with Cavia porcellus [25], 26%; in the assay on Cavia porcellus [26] it was 61%; in the assay on Cavia porcellus [27], 75%; in the assay on Cavia porcellus [28] it was 87%. In the assay on Rattus norvegicus [4], this molecule displayed a concentration for half-maximal inhibition (IC50) of 15.9 µM. The inhibition in vivo at 0.37 mg/kg in the assay with Rattus norvegicus [11] was 58.2%; in the assay with Rattus norvegicus [9], 50.9%; in the assay with Rattus norvegicus [10], 93.6%. Further, the inhibition in vivo at 3.3 mg/kg stood at 63.3% in the assay with Rattus norvegicus [12], 100% with Rattus norvegicus [13] and 65.9% in the assay on Rattus norvegicus [14].

In turn, `CCOC(=O)N1CCN(C2=Nc3ccccc3Cn3c2cc2ccccc23)CC1` gave an ED50 in the assay with Rattus norvegicus [3] of 0.67 mg/kg. Further, the inhibition in vivo at 0.37 mg/kg in the assay on Rattus norvegicus [10] is 38.7%.

Values taken from ChEMBL document CHEMBL1123462, “Indolo[2,1-c][1,4]benzodiazepines: a new class of antiallergic agents” (J Med Chem, 1986).
